Measurements pooled from the literature.
Lines come from different studies, so protocols differ.
Target: Ephrin type-A receptor 5 (EPHA5, Homo sapiens, UniProt P54756)

The remaining binding of `CN(CCCC(F)(F)F)c1nccc(-c2cnn3ncccc23)n1` is reported as 100% (binding; 1 µM).
The remaining binding of `Cc1cnc(Nc2ccc(C(=O)N3CCC(N4CCCC4)CC3)cc2)nc1-c1cc2ccccc2s1` is reported as 74% (binding, competition with immobilised ligand; 1 µM).
The remaining binding of `COc1ncc2cc3ccccc3nc2c1C#N` is reported as 99% (cell-free assay, competition with immobilised ligand; 5 µM).
The remaining binding of `c1cnn2ncc(-c3ccnc(N4CCC45COC5)n3)c2c1` is reported as 99% (binding; 1 µM).
For `O=C(Nc1cnc(Oc2ccc(F)cc2)nc1)N1CCc2ncccc2[C@@H]1c1ccc(F)cc1`, the remaining binding was 100% (cell-free assay, competition with immobilised ligand; 1 µM).
`COc1cnc(Nc2cccc(S(N)(=O)=O)c2)nc1N1CCN(c2ccccc2)CC1` has a remaining binding of 100% (binding, competition with immobilised ligand; 1 µM).
`O=C(NCC1CCOCC1)c1n[nH]cc1NC(=O)c1c(F)cccc1F` gave a remaining binding of 100% (binding, competition with immobilised ligand; 1 µM).
`C[C@H](c1cccc(C#N)c1)n1cc(Cl)cc(C(N)=O)c1=N` gave a remaining binding of 96% (cell-free assay, competition with immobilised ligand; 1 µM).
With `Nc1ncc2c(n1)-c1c([nH]c3ccc(C#CC4CC4)cc13)CCCC2` the remaining binding was 97% (binding, competition with immobilised ligand; 1 µM).
With `CC(=O)Nc1c(C(C)=O)c(=O)n(C)c2nc(-c3ccc(Cl)cc3Cl)c(-c3ccc(Cl)cc3)cc12` the remaining binding was 100% (cell-free assay, competition with immobilised ligand; 1 µM).
With `O=C(c1ccc(Nc2nccc(-c3cc4ccccc4s3)n2)cc1)N1CCC(N2CCCC2)CC1` the remaining binding was 100% (binding, competition with immobilised ligand; 1 µM).
The remaining binding of `Cc1nc(Cc2cccc(C(F)(F)F)c2)sc1-c1ccc(C(N)=O)nc1` is reported as 100% (cell-free assay, competition with immobilised ligand; 1 µM).
With `C[C@H]1CCN(c2nccc(-c3cnn4ncccc34)n2)C1` the remaining binding was 95% (binding; 1 µM).
`CC1=C(C#N)C(c2ccc3c(c2)c(NC(=O)c2ccccc2C)nn3C)C(C#N)=C(C)N1` gave a remaining binding of 77% (cell-free assay, competition with immobilised ligand; 1 µM).
`N[C@H]1CCN(c2nccc(-c3cnn4ncccc34)n2)C1` has a remaining binding of 100% (binding; 1 µM).
`CNCc1ccccc1-c1csc([C@@H](C)Nc2nc(C)nc3cc(OC)c(OC)cc23)c1` gave a remaining binding of 88% (cell-free assay, competition with immobilised ligand; 1 µM).
With `CN(C)c1nccc(-c2cnn3ncccc23)n1` the remaining binding was 100% (binding; 1 µM).
The remaining binding of `c1cncc(-c2cccc(Nc3nccc(NC4CCCCC4)n3)c2)c1` is reported as 100% (binding, competition with immobilised ligand; 10 µM).
For `Cc1cnn2ncc(-c3ccnc(N(C)C)n3)c2c1`, the remaining binding was 100% (binding; 1 µM).
`O=C(NCCCN1CCOCC1)c1ccc(Nc2ncc(Cl)c(-c3ccc(Cl)s3)n2)cc1` has a remaining binding of 99% (binding, competition with immobilised ligand; 1 µM).
